Test [1] has as its system HeLa. In words: Induction of apoptosis in human HeLa cells assessed as viable cells at 4 uM after 24 hrs by Annexin V-FITC/PI double staining based flow cytometric analysis (reference value: 85.2%). Format: functional. The note with it: read-out: Activity. Background: A flow cytometer gives signals particle by particle.
The subject of test [2] is Ca-Ski. In words: Cell cycle arrest in human CaSki cells assessed as decrease in accumulation at S phase at 4 uM incubated up to 72 hrs by propidium iodide staining based flow cytometric analysis. The format is functional. The method, boiled down:
(§1)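 Cells in DMEM/10% FBS at 37 °C, 5% CO2 were given 4 μM for 24, 48 or 72 h, with DMSO as control. After trypsinization they were fixed in chilled 70% ethanol on ice for 30 min, treated with RNase A (1 mg/mL) for 30 min at room temperature, and stained with PI (20 μg/mL). At least 10 000 events were read by flow cytometry to give sub-G1, G0/G1, S and G2/M fractions; mean ± SEM.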

The subject of test [3] is Ca-Ski. In words: Induction of apoptosis in human CaSki cells assessed as early apoptotic cells at 4 uM after 48 hrs by Annexin V-FITC/PI double staining based flow cytometric analysis (reference value: 4.4%). Format: functional.
The target of test [4] is T1, Homeobox protein SIX1 (Homo sapiens) (UniProt Q15475).
T1 sequence (whole entry): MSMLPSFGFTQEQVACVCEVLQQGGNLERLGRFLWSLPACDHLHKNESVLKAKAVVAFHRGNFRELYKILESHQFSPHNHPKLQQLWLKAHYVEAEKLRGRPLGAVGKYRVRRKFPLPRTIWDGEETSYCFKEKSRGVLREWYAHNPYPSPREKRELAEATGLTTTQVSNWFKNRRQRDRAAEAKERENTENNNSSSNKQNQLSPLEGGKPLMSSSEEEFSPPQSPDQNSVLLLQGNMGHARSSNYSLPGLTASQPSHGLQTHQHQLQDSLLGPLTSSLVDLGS
The test is described as follows: Inhibition of SIX1 in human SiHa cells at 2 to 4 uM after 48 hrs by Western blot analysis. The format is cell-based. The procedure, abridged: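 SiHa cells in DMEM with 10% FBS were seeded at 1 × 10^6 per 100 mm dish and treated the next day at 2 or 4 μM for 48 h. Lysis was in RIPA buffer with protease inhibitors. Equal protein was run on SDS-PAGE and transferred to PVDF, blocked in 5% milk/TBST, probed with anti-SIX1 (1:500) then HRP secondary (1:2000), and detected by chemiluminescence.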
On the technique in general: Immunoblotting shows a protein as a band on a membrane.

Test [5] has as its target T2, Protein E7 (Human papillomavirus 16) (UniProt P03129).
T2 sequence (whole entry): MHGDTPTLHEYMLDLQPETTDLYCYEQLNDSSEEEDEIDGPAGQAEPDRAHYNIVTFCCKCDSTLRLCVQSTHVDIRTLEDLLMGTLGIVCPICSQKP
In words: Inhibition of Human papillomavirus type16 derived E7 in human SiHa cells assessed as decrease in cyclin-D1 protein expression at 2 to 4 uM after 48 hrs by Western blot analysis. The format is cell-based. The procedure, abridged: (§2)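 Cells were seeded at 1 × 10^6 per 100 mm dish and treated next day with 2 or 4 μM for 48 h. They were trypsinised, PBS-washed and lysed in RIPA with protease inhibitors. Equal protein was run on SDS-PAGE and transferred to PVDF. Primary antibodies were used at 1:500, with BSA 3% for blocking and antibodies for CK2α, Rb and pRb, otherwise 5% milk in TBST. HRP secondary at 1:2000, chemiluminescence detection.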

Test [6] addresses T1, Homeobox protein SIX1 (Homo sapiens). In words: Inhibition of SIX1 in human CaSki cells at 2 to 4 uM after 48 hrs by Western blot analysis. The format is cell-based. The note with it: Ca-Ski. The method, boiled down:
as §2

The test system of test [7] is SiHa. In words: Cell cycle arrest in human SiHa cells assessed as accumulation at G2/M phase at 4 uM after 72 hrs by propidium iodide staining based flow cytometric analysis (reference value: 18%). The format is functional. The method, boiled down: (§3)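 Cells in DMEM with 10% FBS, 2 mM L-glutamine, pen-strep, 37 °C, 5% CO2; seeded and left overnight, then treated at 4 μM with DMSO as control. Harvested by trypsin at 24, 48 or 72 h, fixed in chilled 70% ethanol 30 min on ice, RNase A (1 mg/mL) 30 min at room temperature, PI (20 μg/mL). Flow cytometry, ≥10 000 events, G0/G1, S, G2/M fractions; mean ± SEM.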

Test [8] deals with C-33-A. The test is described as follows: Cell cycle arrest in human C33A cells assessed as accumulation at Sub G1 phase at 4 uM after 72 hrs by propidium iodide staining based flow cytometric analysis (reference value: 0.7%). The format is functional. The method, boiled down:
as §1

In test [9] the test system is Ca-Ski. In words: Cell cycle arrest in human CaSki cells assessed as accumulation at G2/M phase at 4 uM after 72 hrs by propidium iodide staining based flow cytometric analysis (reference value: 15.2%). Format: functional.
Test [10] relates to SiHa. In words: Antiproliferative activity against human SiHa cells assessed as reduction in cell viability after 48 hrs by CellTiter-Glo assay. Format: functional, cell-based. The procedure, abridged:
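ATP-based luminescent viability readout. Cells were grown in DMEM with 10% FBS, 2 mM L-glutamine and penicillin-streptomycin at 37 °C, 5% CO2. 2 × 10^4 cells/well were seeded, then exposed the next day to 0–40 μM for 24, 48 or 72 h. % viability = 100 × treated/control. IC50 was fitted from a sigmoid dose-response curve. Run at least three times in quadruplicate; mean ± SEM.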
On the technique in general: Cellular ATP, detected with luciferase, serves as a proxy for viable cell number.

The test system of test [11] is HeLa. In words: Induction of apoptosis in human HeLa cells assessed as viable cells at 4 uM after 48 hrs by Annexin V-FITC/PI double staining based flow cytometric analysis (reference value: 80.7%). The settings on record: read-out: Activity. Format: functional.
Test [12] deals with C-33-A. The test is described as follows: Induction of apoptosis in human C33A cells assessed as late apoptotic cells at 4 uM after 48 hrs by Annexin V-FITC/PI double staining based flow cytometric analysis (reference value: 2.5%). The format is functional.
The test system of test [13] is SiHa. The test is described as follows: Cell cycle arrest in human SiHa cells assessed as increase in accumulation at G0/G1 phase at 4 uM incubated for 48 hrs by propidium iodide staining based flow cytometric analysis. Format: functional. The method, boiled down:
as §3

Test [14] has as its system SiHa. The test is described as follows: Induction of apoptosis in human SiHa cells assessed as viable cells at 4 uM after 48 hrs by Annexin V-FITC/PI double staining based flow cytometric analysis (reference value: 93.7%). Format: functional. The note with it: read-out: Activity.
The subject of test [15] is HeLa. In words: Cell cycle arrest in human HeLa cells assessed as accumulation at G2/M phase at 4 uM after 24 hrs by propidium iodide staining based flow cytometric analysis (reference value: 16.4%). The format is functional. The method, boiled down:
as §1

The target of test [16] is Casein kinase II subunit alpha (Homo sapiens) (UniProt P68400). In words: Inhibition of CK2alpha in human CaSki cells at 2 to 4 uM after 48 hrs by Western blot analysis. The format is cell-based. The note with it: Ca-Ski. The procedure, abridged:
as §2

The target of test [17] is Protein E6 (Human papillomavirus 16) (UniProt P03126). In words: Inhibition of Human papillomavirus type16 derived E6 in human CaSki cells assessed as increase in p53 protein expression at 2 to 4 uM after 48 hrs by Western blot analysis. Format: cell-based. The settings on record: Ca-Ski. The procedure, abridged: as §2
Sequence of Protein E6 (Human papillomavirus 16) (P03126 whole entry): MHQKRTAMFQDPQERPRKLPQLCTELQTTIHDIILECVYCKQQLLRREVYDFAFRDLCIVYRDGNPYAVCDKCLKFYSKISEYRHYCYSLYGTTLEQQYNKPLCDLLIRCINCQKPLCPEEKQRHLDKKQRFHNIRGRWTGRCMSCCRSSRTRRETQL
Test [18] addresses T1, Homeobox protein SIX1 (Homo sapiens). The test is described as follows: Potency index, ratio for inhibition activity of apigenin to test compound for inhibition of SIX1 in human SiHa cells after 48 hrs by Western blot analysis. The format is cell-based. The procedure, abridged: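 Cells plated at 1 × 10^6 per 100 mm dish and treated next day for 48 h with test compound (2 or 4 μM) or apigenin (10, 20 or 40 μM). RIPA lysates with protease inhibitors; equal protein loaded for SDS-PAGE, then PVDF transfer. Blocked in 5% milk/TBST (3% BSA for CK2α); anti-SIX1 or anti-CK2α 1:500, HRP secondary 1:2000; chemiluminescent detection.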

pIC50: −log10 of the molar value. Calls of active or inactive are those of the source. No cut-off for these calls is given here.

Broadly, the pIC50 is the IC50 on a negative log10 scale, so that one unit is a factor of ten.

Sequence of Casein kinase II subunit alpha (Homo sapiens) (P68400 whole entry, looked up): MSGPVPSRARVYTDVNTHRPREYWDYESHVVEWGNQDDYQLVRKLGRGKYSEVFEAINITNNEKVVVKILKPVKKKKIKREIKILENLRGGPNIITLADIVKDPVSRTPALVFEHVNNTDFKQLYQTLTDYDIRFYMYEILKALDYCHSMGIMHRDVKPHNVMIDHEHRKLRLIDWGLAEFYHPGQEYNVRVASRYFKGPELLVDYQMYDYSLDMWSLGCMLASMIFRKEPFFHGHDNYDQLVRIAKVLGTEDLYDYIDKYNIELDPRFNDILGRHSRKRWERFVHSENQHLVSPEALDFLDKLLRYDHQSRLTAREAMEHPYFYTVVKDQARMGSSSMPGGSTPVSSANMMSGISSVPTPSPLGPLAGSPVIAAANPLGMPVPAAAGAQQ

Take `O[C@]12C=C(c3nccc4c3[nH]c3ccccc34)[C@@H]3CCN(CCCC/C=C\CC1)C[C@@]31C[C@@H]3/C=C\CCCCN3[C@H]12` [MANZAMINE A]: the viability at 4 µM in the test on HeLa [1] was 81.7%; with HeLa [11], 24.1%; with SiHa [14] it was 66.4%. Further, in the test on Ca-Ski [2], the result was Active. Moreover, the Activity with Ca-Ski [3] was 13.4%; in the test with SiHa [7], 12.7%; in the test on C-33-A [8], 31.3%; with Ca-Ski [9], 10.2%; in the test with C-33-A [12] it was 15.7%; in the test on HeLa [15], 13.8%. Besides, the inhibition result in [4], in test [5], in test [6], in test [16] and in test [17] was “Active” in each case. Besides, the pIC50 with SiHa [10] was 5.00. For the same compound, the “fold change (FC)” value with SiHa [13] is 1.2. Also, the Ratio in [18] came out at 10.

The values above are taken from ChEMBL document CHEMBL4602675, “The Marine Natural Product Manzamine A Inhibits Cervical Cancer by Targeting the SIX1 Protein” (J Nat Prod, 2020).
